From ChEMBL document CHEMBL4219033, “Anticancer activity profiling of parthenolide analogs generated via P450-mediated chemoenzymatic synthesis” (2018)

Tests used:
Format in all cases: functional
Jurkat [1] = test: Cytotoxicity against human Jurkat cells assessed as cell viability at 2 uM after 24 hrs by MTT assay relative to control; settings: read-out: Activity
Method in brief: (§1)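 Suspension lines grown in α-MEM plus 10% FBS and penicillin-streptomycin, 37 °C, 5% CO2. Seeded at 30,000 cells/well in phenol-red-free α-MEM and rested 15 h. Exposed to 10 µM, or 2 µM in the lower-dose repeat, at 1% DMSO final for 24 h. 5 mg/ml MTT added directly for 3 h at 37 °C. Plates spun, formazan dissolved in DMSO, OD read at 550 nm. Viability relative to vehicle.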

JeKo-1 [2] = test: Cytotoxicity against human JeKo1 cells assessed as cell viability at 2 uM after 24 hrs by MTT assay relative to control; settings: JeKo-1, 24 h, read-out: Activity; method in brief: as §1
Jurkat [3] = test: Cytotoxicity against human Jurkat cells assessed as cell viability at 10 uM after 24 hrs by MTT assay relative to control; settings: read-out: Activity; method in brief: as §1
JeKo-1 [4] = test: Cytotoxicity against human JeKo1 cells assessed as cell viability at 10 uM after 24 hrs by MTT assay relative to control; settings: JeKo-1, 24 h, read-out: Activity; method in brief: as §1
HeLa = test: Cytotoxicity against human HeLa cells assessed as cell viability at 10 uM after 24 hrs by MTT assay relative to control; settings: read-out: Activity
Method in brief: (§2)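 Adherent lines in DMEM plus 10% FBS and penicillin-streptomycin, 37 °C, 5% CO2, lifted with Accutase. Seeded at 500–10,000 cells/well and rested 15 h. Compounds from 10 mM DMSO stocks dosed at 10 µM final, 1% DMSO final, n = 5, for 24 h. Medium then swapped for 1 mg/ml MTT in phenol-red-free medium for 3 h at 37 °C. Formazan dissolved in DMSO, OD read at 550 nm. Viability normalised to 1% DMSO vehicle control.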

A549 = test: Cytotoxicity against human A549 cells assessed as cell viability at 10 uM after 24 hrs by MTT assay relative to control; settings: A549, 24 h, read-out: Activity; method in brief: as §2
HCT-116 = test: Cytotoxicity against human HCT116 cells assessed as cell viability at 10 uM after 24 hrs by MTT assay relative to control; settings: HCT-116, 24 h, read-out: Activity; method in brief: as §2
SJSA-1 = test: Cytotoxicity against human SJSA1 cells assessed as cell viability at 10 uM after 24 hrs by MTT assay relative to control; settings: SJSA-1, 24 h, read-out: Activity; method in brief: as §2
SK-N-MC = test: Cytotoxicity against human SK-N-MC cells assessed as cell viability at 10 uM after 24 hrs by MTT assay relative to control; settings: read-out: Activity; method in brief: as §2
PC-3 = test: Cytotoxicity against human PC3 cells assessed as cell viability at 10 uM after 24 hrs by MTT assay relative to control; settings: PC-3, 24 h, read-out: Activity; method in brief: as §2
MDA-MB-231 = test: Cytotoxicity against human MDA-MB-231 cells assessed as cell viability at 10 uM after 24 hrs by MTT assay relative to control; settings: MDA-MB-231, 24 h, read-out: Activity; method in brief: as §2
SK-MEL-2 = test: Cytotoxicity against human SK-MEL-2 cells assessed as cell viability at 10 uM after 24 hrs by MTT assay relative to control; settings: SK-MEL-2, 24 h, read-out: Activity; method in brief: as §2

## C=C1C(=O)O[C@@H]2[C@H]3O[C@]3(C)CC/C=C(/COC(=O)c3cc(-c4ccc(Cl)cc4)on3)CC[C@@H]12
Jurkat [1]
  viability at 2 µM: 94%
JeKo-1 [2]
  viability at 2 µM: 90.6%
Jurkat [3]
  viability at 10 µM: 47.1%
JeKo-1 [4]
  viability at 10 µM: 39.4%
HeLa
  viability at 10 µM: 88.4%
A549
  viability at 10 µM: 102%
HCT-116
  viability at 10 µM: 103%
SJSA-1
  viability at 10 µM: 100%
SK-N-MC
  viability at 10 µM: 64.5%
PC-3
  viability at 10 µM: 95.2%
MDA-MB-231
  viability at 10 µM: 100%
SK-MEL-2
  viability at 10 µM: 98.6%

## C=C1C(=O)O[C@@H]2[C@H]3O[C@]3(C)CC/C=C(/COC(C(=O)OCc3ccccc3)c3ccccc3)CC[C@@H]12 (stereo partly specified)
Jurkat [1]
  viability at 2 µM: 87.8%
JeKo-1 [2]
  viability at 2 µM: 98.7%
Jurkat [3]
  viability at 10 µM: 1%
JeKo-1 [4]
  viability at 10 µM: 0.8%
HeLa
  viability at 10 µM: 79.2%
A549
  viability at 10 µM: 81.5%
HCT-116
  viability at 10 µM: 45.8%
SJSA-1
  viability at 10 µM: 101%
SK-N-MC
  viability at 10 µM: 97.8%
PC-3
  viability at 10 µM: 85.2%
MDA-MB-231
  viability at 10 µM: 88.1%
SK-MEL-2
  viability at 10 µM: 80.7%

## C=C1C(=O)O[C@@H]2[C@H]3O[C@]3(C)CC/C=C(/COCc3ccccc3)CC[C@@H]12
Jurkat [1]
  viability at 2 µM: 91%
JeKo-1 [2]
  viability at 2 µM: 100%
Jurkat [3]
  viability at 10 µM: 6%
JeKo-1 [4]
  viability at 10 µM: 5%
HeLa
  viability at 10 µM: 74.8%
A549
  viability at 10 µM: 99.3%
HCT-116
  viability at 10 µM: 96.3%
SJSA-1
  viability at 10 µM: 99.4%
SK-N-MC
  viability at 10 µM: 75.3%
PC-3
  viability at 10 µM: 94.7%
MDA-MB-231
  viability at 10 µM: 100%
SK-MEL-2
  viability at 10 µM: 84.2%

## C=C1C(=O)O[C@@H]2[C@H]3O[C@]3(C)CC/C=C(/COC(=O)Nc3cccc4ccccc34)CC[C@@H]12
Jurkat [1]
  viability at 2 µM: 96%
JeKo-1 [2]
  viability at 2 µM: 102%
Jurkat [3]
  viability at 10 µM: 89%
JeKo-1 [4]
  viability at 10 µM: 16.8%
HeLa
  viability at 10 µM: 75%
A549
  viability at 10 µM: 84.5%
HCT-116
  viability at 10 µM: 100%
SJSA-1
  viability at 10 µM: 98.3%
SK-N-MC
  viability at 10 µM: 104%
PC-3
  viability at 10 µM: 81.9%
MDA-MB-231
  viability at 10 µM: 100%
SK-MEL-2
  viability at 10 µM: 73.6%

## C=C1C(=O)O[C@@H]2[C@H]3O[C@]3(C)CC/C=C(/C)[C@@H](OC(=O)c3ccc4ccccc4c3)C[C@@H]12
Jurkat [1]
  viability at 2 µM: 83.4%
JeKo-1 [2]
  viability at 2 µM: 97%
Jurkat [3]
  viability at 10 µM: 86.1%
JeKo-1 [4]
  viability at 10 µM: 71.9%
HeLa
  viability at 10 µM: 88.8%
A549
  viability at 10 µM: 95.8%
HCT-116
  viability at 10 µM: 100%
SJSA-1
  viability at 10 µM: 100%
SK-N-MC
  viability at 10 µM: 96.8%
PC-3
  viability at 10 µM: 83.4%
MDA-MB-231
  viability at 10 µM: 100%
SK-MEL-2
  viability at 10 µM: 98.7%

## C=C1C(=O)O[C@@H]2[C@H]3O[C@]3(C)CC/C=C(/COC(C(=O)OCC)c3ccc(C(F)(F)F)cc3)CC[C@@H]12 (stereo partly specified)
Jurkat [1]
  viability at 2 µM: 90.2%
JeKo-1 [2]
  viability at 2 µM: 89.3%
Jurkat [3]
  viability at 10 µM: 29.3%
JeKo-1 [4]
  viability at 10 µM: 26.4%
HeLa
  viability at 10 µM: 89.6%
A549
  viability at 10 µM: 74.8%
HCT-116
  viability at 10 µM: 77.5%
SJSA-1
  viability at 10 µM: 100%
SK-N-MC
  viability at 10 µM: 96.9%
PC-3
  viability at 10 µM: 87.2%
MDA-MB-231
  viability at 10 µM: 96.3%
SK-MEL-2
  viability at 10 µM: 89.8%

## C=C1C(=O)O[C@@H]2[C@H]3O[C@]3(C)CC/C=C(/C)[C@@H](OC(C(=O)OCC)c3ccccc3)C[C@@H]12 (stereo partly specified)
Jurkat [1]
  viability at 2 µM: 85.9%
JeKo-1 [2]
  viability at 2 µM: 76.6%
Jurkat [3]
  viability at 10 µM: 0%
JeKo-1 [4]
  viability at 10 µM: -2.9%
HeLa
  viability at 10 µM: 77.5%
A549
  viability at 10 µM: 60.7%
HCT-116
  viability at 10 µM: 46.2%
SJSA-1
  viability at 10 µM: 100%
SK-N-MC
  viability at 10 µM: 100%
PC-3
  viability at 10 µM: 78.9%
MDA-MB-231
  viability at 10 µM: 90%
SK-MEL-2
  viability at 10 µM: 72.5%

## C=C1C(=O)O[C@@H]2[C@H]3O[C@]3(C)CC/C=C(/COC(=O)c3ccc4ccccc4c3)CC[C@@H]12
Jurkat [1]
  viability at 2 µM: 97.9%
JeKo-1 [2]
  viability at 2 µM: 89.2%
Jurkat [3]
  viability at 10 µM: 75.7%
JeKo-1 [4]
  viability at 10 µM: 63.2%
HeLa
  viability at 10 µM: 75%
A549
  viability at 10 µM: 84.5%
HCT-116
  viability at 10 µM: 100%
SJSA-1
  viability at 10 µM: 98.3%
SK-N-MC
  viability at 10 µM: 104%
PC-3
  viability at 10 µM: 81.9%
MDA-MB-231
  viability at 10 µM: 100%
SK-MEL-2
  viability at 10 µM: 73.6%
